Experimental data taken from ChEMBL document CHEMBL1125609, “Nucleosides and nucleotides. 97. Synthesis of new broad spectrum antineoplastic nucleosides, 2'-deoxy-2'-methylidenecytidine (DMDC) and its derivatives” (J Med Chem, 1991).
In brackets after ≈: the same amount, converted by molar mass.

Legend:
L1210 = assay: In vitro cytotoxic activity against Murine leukemia L1210 cells.; assay type: functional, cell-based; details: Mus musculus
Method in brief: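 L1210 murine leukemia cells seeded at 1 × 10⁴/well, exposed with or without compound for 72 h; MTT then added and OD 570 nm read. % inhibition = [1 − OD sample/OD control] × 100; IC50 (μg/mL) taken as concentration giving 50% growth inhibition.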

B16 = assay: In vitro inhibitory activity against Mouse melanoma (B16) cell line.; assay type: functional, cell-based
Method in brief: (§1)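 Each tumor cell line seeded at 1 × 10⁴/well and incubated with or without compound for 72 h; growth measured by MTT reduction, OD 570 nm, % inhibition relative to untreated control wells. IC50 (μg/mL) is the concentration giving 50% inhibition of cell growth.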

CCRF-CEM = assay: In vitro inhibitory activity against Human T-cell acute lymphoblastoid leukemia (CCRF CEM) cell line.; assay type: functional, cell-based; method in brief: as §1
HL-60 = assay: In vitro inhibitory activity against Human promyelocytic leukemia (HL-60) cell line.; assay type: functional, cell-based; method in brief: as §1
[1] = tested on: KATO III stomach cancer cell line; assay: In vitro inhibitory activity against Human gastric carcinoma (KATO III) cell line.; assay type: functional, cell-based; method in brief: as §1
KB = assay: In vitro inhibitory activity against Human oral epidermoid carcinoma (KB) cell line.; assay type: functional, cell-based; method in brief: as §1
[2] = tested on: Lewis lung carcinoma cell line; assay: In vitro inhibitory activity against Mouse Lewis lung carcinoma (3LL) cell line.; assay type: functional, cell-based; method in brief: as §1
PC-13 = assay: In vitro inhibitory activity against Human lung large-cell carcinoma (PC-13) cell line.; assay type: functional, cell-based; method in brief: as §1
PC-6 = assay: In vitro inhibitory activity against Human lung small-cell carcinoma (PC-6) cell line.; assay type: functional, cell-based; method in brief: as §1
PC10 = assay: In vitro inhibitory activity against Human lung squamous cell carcinoma (PC-10) cell line.; assay type: functional, cell-based; method in brief: as §1
PC-14 = assay: In vitro inhibitory activity against Human lung adenocarcinoma (PC-14) cell line.; assay type: functional, cell-based; method in brief: as §1
SW480 = assay: In vitro inhibitory activity against Human colon adenocarcinoma (SW-480) cell line.; assay type: functional, cell-based; method in brief: as §1
T-24 = assay: In vitro inhibitory activity against Human bladder transitional-cell carcinoma (T-24) cell line.; assay type: functional, cell-based; method in brief: as §1
TE-2 = assay: In vitro inhibitory activity against Human esophagus adenocarcinoma (TE-2) cell line.; assay type: functional, cell-based; method in brief: as §1
U-937 = assay: In vitro inhibitory activity against Human histiocytic lymphoma (U-937) cell line.; assay type: functional, cell-based; method in brief: as §1
MOLT-4 = assay: In vitro inhibitory activity against Human T-cell acute lymphoblastic leukemia (MOLT-4) cell line.; assay type: functional, cell-based; method in brief: as §1
P-36 (Homo sapiens) = assay: In vitro inhibitory activity against Human melanoma (P-36) cell line.

C=C1C(n2cc(Br)c(=O)[nH]c2=O)O[C@H](CO)[C@@H]1O (stereo partly drawn)
IC50 (L1210): > 100 µg/mL

C=C1C(n2cc(CC)c(N)nc2=O)O[C@H](CO)[C@@H]1O (stereo partly drawn)
IC50 (L1210): > 100 µg/mL

C=C1C(n2cc(F)c(N)nc2=O)O[C@H](CO)[C@@H]1O (stereo partly drawn)
IC50 (B16): 9.2 µg/mL (≈ 35.8 µM) | IC50 (CCRF-CEM): 0.1 µg/mL (≈ 0.389 µM) | IC50 (HL-60): 0.053 µg/mL (≈ 0.206 µM) | IC50 [1]: 8.3 µg/mL (≈ 32.3 µM) | IC50 (KB): 1.4 µg/mL (≈ 5.44 µM) | IC50 (L1210): 0.33 µg/mL (≈ 1.28 µM) | IC50 [2]: 22 µg/mL (≈ 85.5 µM) | IC50 (PC-13): 1.4 µg/mL (≈ 5.44 µM) | IC50 (PC-6): 16 µg/mL (≈ 62.2 µM) | IC50 (PC10): > 100 µg/mL | IC50 (PC-14): > 100 µg/mL | IC50 (SW480): 4.4 µg/mL (≈ 17.1 µM) | IC50 (T-24): 0.94 µg/mL (≈ 3.65 µM) | IC50 (TE-2): 1.8 µg/mL (≈ 7 µM) | IC50 (U-937): 0.4 µg/mL (≈ 1.56 µM) | IC50 (MOLT-4): 0.03 µg/mL (≈ 0.117 µM) | IC50 (P-36 (Homo sapiens)): 0.25 µg/mL (≈ 0.972 µM)

C=C1C(n2cc(C)c(N)nc2=O)O[C@H](CO)[C@@H]1O (stereo partly drawn)
IC50 (B16): > 100 µg/mL | IC50 (CCRF-CEM): > 1 µg/mL | IC50 (HL-60): 3 µg/mL (≈ 11.8 µM) | IC50 [1]: > 100 µg/mL | IC50 (KB): > 100 µg/mL | IC50 (L1210): 58 µg/mL (≈ 229 µM) | IC50 [2]: > 100 µg/mL | IC50 (PC-13): > 100 µg/mL | IC50 (PC-6): > 100 µg/mL | IC50 (PC10): > 100 µg/mL | IC50 (PC-14): > 100 µg/mL | IC50 (SW480): > 100 µg/mL | IC50 (T-24): > 100 µg/mL | IC50 (TE-2): > 100 µg/mL | IC50 (U-937): > 10 µg/mL | IC50 (MOLT-4): > 100 µg/mL | IC50 (P-36 (Homo sapiens)): > 100 µg/mL

C=C1C(n2cc(F)c(=O)[nH]c2=O)O[C@H](CO)[C@@H]1O (stereo partly drawn)
IC50 (L1210): > 100 µg/mL

C=C1C(n2ccc(N)nc2=O)O[C@H](CO)[C@@H]1O (stereo partly drawn)
IC50 (B16): 3 µg/mL (≈ 12.5 µM) | IC50 (CCRF-CEM): 0.067 µg/mL (≈ 0.28 µM) | IC50 (HL-60): 0.04 µg/mL (≈ 0.167 µM) | IC50 [1]: 8.3 µg/mL (≈ 34.7 µM) | IC50 (KB): 1.4 µg/mL (≈ 5.85 µM) | IC50 (L1210): 0.37 µg/mL (≈ 1.55 µM) | IC50 [2]: 16 µg/mL (≈ 66.9 µM) | IC50 (PC-13): 1 µg/mL (≈ 4.18 µM) | IC50 (PC-6): 39 µg/mL (≈ 163 µM) | IC50 (PC10): > 100 µg/mL | IC50 (PC-14): > 100 µg/mL | IC50 (T-24): 1.1 µg/mL (≈ 4.6 µM) | IC50 (U-937): 0.44 µg/mL (≈ 1.84 µM) | IC50 (MOLT-4): 0.041 µg/mL (≈ 0.171 µM) | IC50 (P-36 (Homo sapiens)): 0.36 µg/mL (≈ 1.5 µM)

C=C1C(n2cc(I)c(=O)[nH]c2=O)O[C@H](CO)[C@@H]1O (stereo partly drawn)
IC50 (L1210): > 100 µg/mL

C=C1[C@H](n2ccc(=O)[nH]c2=O)O[C@H](CO)[C@H]1O
IC50 (L1210): > 100 µg/mL

C=C1C(n2cc(CC)c(=O)[nH]c2=O)O[C@H](CO)[C@@H]1O (stereo partly drawn)
IC50 (L1210): > 100 µg/mL

C=C1C(n2cc(C)c(=O)[nH]c2=O)O[C@H](CO)[C@@H]1O (stereo partly drawn)
IC50 (L1210): 50 µg/mL (≈ 197 µM)

C=C1C(n2cc(Cl)c(N)nc2=O)O[C@H](CO)[C@@H]1O (stereo partly drawn)
IC50 (L1210): > 100 µg/mL

C=C1C(n2cc(Br)c(N)nc2=O)O[C@H](CO)[C@@H]1O (stereo partly drawn)
IC50 (L1210): > 100 µg/mL

Nc1ccn([C@@H]2O[C@H](CO)[C@@H](O)[C@@H]2O)c(=O)n1 [CYTARABINE]
IC50 (B16): 0.24 µg/mL (≈ 0.987 µM) | IC50 (CCRF-CEM): 0.32 µg/mL (≈ 1.32 µM) | IC50 (HL-60): > 0.1 µg/mL | IC50 [1]: > 100 µg/mL | IC50 (KB): 30.5 µg/mL (≈ 125 µM) | IC50 (PC-13): > 100 µg/mL | IC50 (PC-6): 50 µg/mL (≈ 206 µM) | IC50 (PC10): > 100 µg/mL | IC50 (PC-14): > 100 µg/mL | IC50 (SW480): > 100 µg/mL | IC50 (T-24): 0.5 µg/mL (≈ 2.06 µM) | IC50 (TE-2): > 100 µg/mL | IC50 (U-937): 0.46 µg/mL (≈ 1.89 µM) | IC50 (P-36 (Homo sapiens)): 11.1 µg/mL (≈ 45.6 µM)

C=C1C(n2cc(Cl)c(=O)[nH]c2=O)O[C@H](CO)[C@@H]1O (stereo partly drawn)
IC50 (L1210): > 100 µg/mL

C#Cc1cn(C2O[C@H](CO)[C@H](O)C2=C)c(=O)[nH]c1=O (stereo partly drawn)
IC50 (L1210): > 100 µg/mL

O=c1[nH]cc(F)c(=O)[nH]1 [FLUOROURACIL]
IC50 (B16): 2.6 µg/mL (≈ 20 µM) | IC50 (HL-60): 1.3 µg/mL (≈ 9.99 µM) | IC50 [1]: 3.7 µg/mL (≈ 28.4 µM) | IC50 (KB): 12.1 µg/mL (≈ 93 µM) | IC50 (PC10): > 100 µg/mL | IC50 (PC-14): 10 µg/mL (≈ 76.9 µM) | IC50 (U-937): 3.5 µg/mL (≈ 26.9 µM) | IC50 (P-36 (Homo sapiens)): 10.7 µg/mL (≈ 82.3 µM)

C=C1C(n2cc(I)c(N)nc2=O)O[C@H](CO)[C@@H]1O (stereo partly drawn)
IC50 (L1210): > 100 µg/mL
